Experimental data collected from several papers.
Converted amounts (≈) assume the structure as drawn.

COc1cccc2c(NCc3ccccc3)nc(-n3c(=O)oc4ccccc43)nc12 has a solubility of less than 0.01 µg/mL (aqueous buffer; pH 6.2).
For CCCn1nc(C(=O)N2CCCCC2)c2c1CCC(N(C)Cc1ccc(F)cc1)C2 (centres unmarked), the thermodynamic solubility was 2400 µM (PBS; 16 h, pH 7.4).
For CC(=O)N[C@@H](CCCNC(=N)N)C(=O)N[C@H]1CSSC[C@@H](C(=O)N[C@H](C(N)=O)[C@@H](C)O)NC(=O)[C@H](CCCNC(=N)N)NC(=O)[C@H](Cc2c[nH]cn2)NC(=O)[C@H](C)NC(=O)CNC(=O)[C@H](Cc2c[nH]c3ccccc23)NC(=O)[C@H](CC(=O)O)NC(=O)[C@H](CCC(N)=O)NC(=O)[C@H](Cc2c[nH]c3ccccc23)NC(=O)[C@H](C(C)C)NC1=O, the thermodynamic solubility was greater than 1000 µM (absorbance; water).
The solubility of Brc1cccc2c(NCc3ccccc3)nc(NCc3ccccc3)nc12 is reported as 0.42 µg/mL (≈ 1 µM) (aqueous buffer; pH 5).
CC(=O)N[C@@H](CCCNC(=N)N)C(=O)N[C@H]1CSSC[C@@H](C(=O)N[C@H](C(N)=O)[C@@H](C)O)NC(=O)[C@H](CCCNC(=N)N)NC(=O)[C@H](Cc2c[nH]cn2)NC(=O)[C@H](C)NC(=O)CNC(=O)[C@H](Cc2c[nH]c3ccccc23)NC(=O)[C@H](CC(=O)O)NC(=O)[C@H](CCC(N)=O)NC(=O)[C@H](Cc2cn(C)c3ccccc23)NC(=O)[C@H](C(C)C)NC1=O has a thermodynamic solubility of greater than 1000 µM (absorbance; water).
For COc1ccc(C2CC(=O)c3c(O)cc(O)cc3O2)cc1O (centres unmarked), the thermodynamic solubility was 9.33 µg/mL (shake flask; aqueous buffer; 24 h, pH 5, 25 °C).
With CC[C@H](C)[C@H](NC(=O)[C@H](Cc1ccccc1)NC(=O)[C@@H](CCCCN)NC(=O)[C@@H]1CCCN1C(=O)[C@@H](N)Cc1ccc(O)cc1)C(=O)N1CCC[C@H]1C(=O)N[C@@H](CC(C)C)C(=O)NCC(=O)N[C@H](CCCCN)C(=O)NCC(=O)N[C@@H](CCC(=O)O)C(=O)N[C@H](C(=O)N[C@@H](CC(N)=O)C(=O)N[C@@H](CC(C)C)[C@@H](O)CC(=O)N[C@H](C(=O)N[C@@H](C)C(=O)N[C@@H](CCC(=O)O)C(=O)N1CCC[C@@H]1C(=O)N[C@@H](CCCCNC(=O)CCC(=O)O[C@H]1CC[C@@]2(C)C(=CC[C@H]3[C@@H]4CC[C@H]([C@H](C)CCCC(C)C)[C@@]4(C)CC[C@@H]32)C1)C(N)=O)C(C)C)C(C)C the thermodynamic solubility was greater than 3000 µg/mL (aqueous buffer; pH 6.5).
With Brc1ccccc1CNc1nc(NCc2ccccc2)c2ccccc2n1 the solubility was 0.24 µg/mL (≈ 0.572 µM) (aqueous buffer; pH 6.2).
With CC[C@H](C)[C@H](NC(=O)[C@H](Cc1ccccc1)NC(=O)[C@H](Cc1ccc(O)cc1)NC(=O)[C@@H](CCCCN)NC(=O)[C@@H](N)Cc1ccc(O)cc1)C(=O)N1CCC[C@H]1C(=O)N[C@@H](CC(C)C)C(=O)NCC(=O)N[C@H](CCCCN)C(=O)NCC(=O)N[C@@H](CCC(=O)O)C(=O)N[C@H](C(=O)N[C@@H](CC(N)=O)C(=O)N[C@@H](CC(C)C)[C@@H](O)CC(=O)N[C@H](C(=O)N[C@@H](C)C(=O)N[C@@H](CCC(=O)O)C(=O)N1CCC[C@@H]1C(=O)N[C@@H](CCCCNC(=O)CCC(=O)O[C@H]1CC[C@@]2(C)C(=CC[C@H]3[C@@H]4CC[C@H]([C@H](C)CCCC(C)C)[C@@]4(C)CC[C@@H]32)C1)C(N)=O)C(C)C)C(C)C the thermodynamic solubility was less than 1 µg/mL (aqueous buffer; pH 6.5).
For CC(=O)Nc1cc(Nc2cc(NC3CC3)n3ncc(C#N)c3n2)ccc1N(C)[C@H]1CCOC1, the kinetic solubility was 21 µg/mL (≈ 47 µM) (shake flask; PBS; 24 h, pH 7.4, 22 °C).
With CC[C@H](C)[C@H](NC(=O)[C@H](Cc1ccccc1)NC(=O)[C@H](Cc1ccc(O)cc1)NC(=O)[C@@H]1CCCN1C(=O)[C@H](N)CCCCN)C(=O)N1CCC[C@H]1C(=O)N[C@@H](CC(C)C)C(=O)NCC(=O)N[C@H](CCCCN)C(=O)NCC(=O)N[C@@H](CCC(=O)O)C(=O)N[C@H](C(=O)N[C@@H](CC(N)=O)C(=O)N[C@@H](CC(C)C)[C@@H](O)CC(=O)N[C@H](C(=O)N[C@@H](C)C(=O)N[C@@H](CCC(=O)O)C(=O)N1CCC[C@@H]1C(=O)N[C@@H](CCCCNC(=O)CCC(=O)O[C@H]1CC[C@@]2(C)C(=CC[C@H]3[C@@H]4CC[C@H]([C@H](C)CCCC(C)C)[C@@]4(C)CC[C@@H]32)C1)C(N)=O)C(C)C)C(C)C the thermodynamic solubility was 951 µg/mL (aqueous buffer; pH 6.5).
With Brc1cccc(Nc2nc(NCc3ccccc3)c3ccccc3n2)c1 the solubility was less than 0.01 µg/mL (aqueous buffer; pH 7.4).
CC(=O)Oc1ccccc1C(=O)O gave a thermodynamic solubility of 158000 µg/mL (aqueous buffer; 72 h, pH 6.8, 37 °C).
For CC[C@H](C)[C@H](NC(=O)[C@@H](CCCCN)NC(=O)[C@H](Cc1ccc(O)cc1)NC(=O)[C@@H]1CCCN1C(=O)[C@@H](N)Cc1ccc(O)cc1)C(=O)N1CCC[C@H]1C(=O)N[C@@H](CC(C)C)C(=O)NCC(=O)N[C@H](CCCCN)C(=O)NCC(=O)N[C@@H](CCC(=O)O)C(=O)N[C@H](C(=O)N[C@@H](CC(N)=O)C(=O)N[C@@H](CC(C)C)[C@@H](O)CC(=O)N[C@H](C(=O)N[C@@H](C)C(=O)N[C@@H](CCC(=O)O)C(=O)N1CCC[C@@H]1C(=O)N[C@@H](CCCCNC(=O)CCC(=O)O[C@H]1CC[C@@]2(C)C(=CC[C@H]3[C@@H]4CC[C@H]([C@H](C)CCCC(C)C)[C@@]4(C)CC[C@@H]32)C1)C(N)=O)C(C)C)C(C)C, the thermodynamic solubility was greater than 2440 µg/mL (aqueous buffer; pH 6.5).
